Screens: PubChem, several laboratories
A selection: hits, their analogues and other compounds. The true share with any hit is near 1.5%.
SIRT5 inh = sirtuin-5 (human) deacylase inhibition. Purified SirT5, succinyl-peptide AMC, trypsin-coupled fluorescence. inhibition, % at 15 µM. 330,000 compounds, 1.1% hits. AID 652115; in the data active = inhibition above about 15%
Target sequence (Q9NXA8 whole entry, looked up): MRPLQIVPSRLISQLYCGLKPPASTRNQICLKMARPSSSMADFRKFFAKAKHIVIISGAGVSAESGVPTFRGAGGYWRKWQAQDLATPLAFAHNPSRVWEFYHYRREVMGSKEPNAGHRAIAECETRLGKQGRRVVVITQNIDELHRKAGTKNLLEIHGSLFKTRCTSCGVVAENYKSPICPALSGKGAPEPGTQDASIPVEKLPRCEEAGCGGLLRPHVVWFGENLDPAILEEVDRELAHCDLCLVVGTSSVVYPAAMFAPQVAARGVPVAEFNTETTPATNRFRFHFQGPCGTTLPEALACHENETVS
S100A4 inh HTS = inhibitors of human S100A4 binding to myosin IIA peptide; P26447; S100A4/TAMRA-MyoIIA peptide fluorescence polarization; inhibition, % at 10.7 µM; 360,000 compounds, 0.14% hits;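 active = mean inhibition of at least 70% across replicates, with every replicate also reaching that level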
Target sequence (P26447 whole entry, looked up): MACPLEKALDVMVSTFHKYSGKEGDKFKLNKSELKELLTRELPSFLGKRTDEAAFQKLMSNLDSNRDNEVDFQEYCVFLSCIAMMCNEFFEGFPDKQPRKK
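System – human S100A4 monomer protein, biochemical binding assay · Buffer or medium – Calcium-containing HEPES buffer, pH 7.2 · Timing – 5 min between mix addition and reading · Also added – TAMRA-labelled myosin IIA heavy-chain peptide probe, 5 nM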
PKA-R1A act = PKA-R1A complex activation. activation, % at 11.4 µM. 340,000 compounds, 0.083% hits. PKA-R1A dissociation, Cy5-IP20 fluorescence polarization; scaled: DMSO 0%, 113 µM cGMP 100%;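 active = percent activation above the mean of all tested compounds plus 3 SD, cut at about 19% in these data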;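 also: higher means more PKAc released from R1A so a rise in polarization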
CRFR2-BP antag = blocks CRF-induced signaling of the CRF-BP/CRF-R2 complex. HEK293 CRF-R2/CRF-BP, CRF-induced calcium fluorescence. inhibition, % at 11.8 µM. 350,000 compounds, 0.59% hits. AID 588475;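 active = inhibition of the ligand-induced calcium signal above about 50% at the single tested concentration, limit read from the data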
PKA-R2B act = activators of human PKA-R2B complex. P22694+P31323. PKA-R2B holoenzyme dissociation, Cy5-IP20 fluorescence polarization; R2B truncated from residue 108, S112A mutant; 0% DMSO only, 100% 113 µM cGMP. activation, % at 11.4 µM. 340,000 compounds, 0.079% hits;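 active = activation above a cutoff set at the mean over all compounds plus 3 SD, cut at about 18% in these data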;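 also: higher means more holoenzyme dissociation and a rise in polarization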
Numbers without * were called inactive; . = not tested or not shown.

SMILES	SIRT5 inh	S100A4 inh HTS	PKA-R1A act	CRFR2-BP antag	PKA-R2B act
C[C@H](CO)N1C[C@H](C)[C@H](CN(C)CC2CC2)Oc2cc(C3=CCCC3)ccc2S1(=O)=O	2	4	.	.	.
O=S(=O)(c1ccccc1)c1nc(-c2ccco2)oc1Nc1ccccc1	-2	-1	-2	-19	2
COc1ccccc1CN1[C@H](CO)[C@H](c2ccccc2)C12CN(C(C)=O)C2	17*	-20	.	.	.
CC1CCN(C(=O)c2[nH]cnc2C(=O)NCc2ccccc2)CC1	1	-4	-1	1	-6
COc1ccc(-c2cc(C(=O)N3CCN(c4cccc(C)c4C)CC3)c3ccccc3n2)cc1OC	21*	2	-18	-10	-3
CC(=O)Nc1ccc(OCC(O)CN2C(C)(C)CC(O)CC2(C)C)cc1 (stereo not drawn)	-1	2	10	53*	2
CCOC(=O)C1CCCN(C(=O)c2cccc(S(=O)(=O)N(Cc3ccccc3)c3ccccc3OC)c2)C1 (stereo not drawn)	2	-3	-2	51*	2
O=C(NCC(c1ccco1)N1CCOCC1)c1c(F)cccc1F (stereo not drawn)	17*	2	1	4	6
NNC(=S)Nc1cccc(-c2n[nH]c(=S)o2)c1	18*	-8	8	0	3
CNC(=O)C[C@H]1C(=O)N(CCc2ccccc2)C[C@@H]1c1ccc(OC)cc1	-3	-4	-4	6	0
COc1ccccc1CNS(=O)(=O)c1cccc2nsnc12	6	-1	-13	-16	-9
COc1ccc(NC(=O)Nc2ccc3c(c2)C(=O)N([C@@H](C)CO)C[C@@H](C)[C@@H](CN(C)S(=O)(=O)c2ccc(C)cc2)O3)cc1	19*	-16	.	.	.
CC(=O)c1cc(C#N)c(Oc2ccc(Cl)cc2Cl)nc1C	.	.	4	55*	9
O=C(O)c1ccc2c(c1)ncn2C1CCCC1	21*	5	-13	10	1
CC(C)NC(=O)Nc1ccc2c(c1)C(=O)N([C@H](C)CO)C[C@@H](C)[C@@H](CN(C)Cc1ccc(Cl)c(Cl)c1)O2	4	9	.	.	.
Cc1oc2ccc(OCc3ccccc3F)cc2c1C(=O)O	.	.	-2	-2	-9
C=C1CCC[C@]2(C)C[C@H]3OC(=O)C(CNC(CC)CO)[C@H]3CC12 (stereo partly drawn)	-5	3	-3	-3	-6
C[C@H](CO)N1C[C@H](C)[C@H](CN(C)S(=O)(=O)c2ccccc2)OCCCC[C@H](C)Oc2ccc(NS(=O)(=O)c3ccc(Cl)cc3)cc2C1=O	15*	0	.	.	.
O=C(C[C@H]1C=C[C@@H](NC(=O)c2ccc3c(c2)OCO3)[C@@H](CO)O1)NCc1ccc(Oc2ccccc2)cc1	6	-3	.	.	.
CO[C@H]1CN(C)C(=O)c2cc(NC(=O)Nc3ccccc3Cl)ccc2OC[C@@H](C)NC[C@H]1C	3	-16	.	.	.
CNC(=S)N1CCc2cc(OC)c(OC)cc2C1COc1ccc(OC)cc1 (stereo not drawn)	-2	-14	-1	1	-12
O=C(CCNS(=O)(=O)c1ccc(Br)s1)NC1CCCC1	20*	1	-6	-17	-6
O=C(N[C@H]1CC[C@H](CCNS(=O)(=O)c2ccccc2Cl)O[C@@H]1CO)c1ccccc1	18*	-6	.	.	.
Cc1noc(C)c1NC(=O)Nc1ccc2c(c1)C(=O)N([C@@H](C)CO)C[C@H](C)[C@@H](CN(C)C(=O)Nc1c(C)noc1C)O2	-4	25	.	.	.
O=C(O)C[C@H]1CC[C@@H](NC(=O)Nc2cc(F)ccc2F)[C@@H](CO)O1	2	2	.	.	.
SMILES	SIRT5 inh	S100A4 inh HTS	PKA-R1A act	CRFR2-BP antag	PKA-R2B act
C[C@H]1CN([C@@H](C)CO)S(=O)(=O)c2ccc(C#Cc3ccc(F)cc3)cc2O[C@@H]1CN(C)C(=O)NC1CCCCC1	18*	8	.	.	.
O=S(=O)(c1ccccc1)N1CCN(C2CCN(Cc3ccccc3)CC2)CC1	.	.	3	-16	5
C[C@@H]1CN([C@H](C)CO)C(=O)c2cc(NS(=O)(=O)c3ccc(Cl)cc3)ccc2O[C@H]1CN(C)Cc1ccc(Oc2ccccc2)cc1	10	12	.	.	.
Cc1nc(N)sc1-c1csc(N(C)c2ccc(O)cc2)n1	-1	-8	-3	51*	2
C=CCSC1=N/C(=C\c2cc(OCC)c(OC(C)=O)c([N+](=O)[O-])c2)C(=O)S1	.	.	-4	53*	7
CCOC(=O)C1C(=O)C=C(c2ccc(C)cc2)CC1c1ccco1 (stereo not drawn)	.	.	4	0	0
C[C@H](NC(=O)[C@H](Cc1ccccc1)n1c(=O)[nH]c2ccccc2c1=O)C(=O)N1CCC(C(=O)O)CC1	15*	2	7	-4	13
CN1C(=O)C(O)(c2sc(N)nc2-c2ccccc2)c2ccccc21 (stereo not drawn)	21*	0	-11	-9	5
COc1ccc(S(=O)(=O)N(C)C[C@@H]2Oc3ccc(NC(=O)Nc4ccc(F)cc4)cc3C(=O)N([C@H](C)CO)C[C@@H]2C)cc1	18*	-16	.	.	.
O=C(O)c1cccc(-n2cccc2/C=C/[N+](=O)[O-])c1	15*	0	-3	13	-2
CC1(O)c2ccccc2C(=O)N1CCc1ccccc1F (stereo not drawn)	.	.	-13	59*	3
CCOC(=O)C1=C(c2ccccc2)N=c2sc(=Cc3cc(OC)c(OC)c(OC)c3)c(=O)n2C1c1cccs1 (stereo not drawn)	16*	-8	.	.	.
COc1ccccc1S(=O)(=O)Nc1cc(S(=O)(=O)N2CCCCC2)ccc1N1CCOCC1	17*	3	0	-5	3
O=C(CCN1C(=O)/C(=C\c2cccc(Br)c2)SC1=S)N1CCOCC1	1	-1	-7	64*	-6
C[C@@H]1CN([C@@H](C)CO)C(=O)c2cc(NC(=O)CCC(F)(F)F)ccc2O[C@@H]1CN(C)S(=O)(=O)c1ccc(F)cc1	14	3	.	.	.
COc1ccc(CSc2nnc(SCc3ccc([N+](=O)[O-])cc3)s2)cc1	.	.	19*	43	13
CCC(=O)Nc1ccc2c(c1)C(=O)N(C)[C@H]1CC[C@H](CC(=O)NCc3ccccc3)O[C@H]1CO2	-4	-2	.	.	.
O=C(Nc1ncccc1Cl)c1cc2ccccc2o1	20*	2	-16	-7	-10
COc1ccccc1NC(=O)N[C@@H]1CC[C@H](CCNS(=O)(=O)c2ccc(F)cc2)O[C@H]1CO	-2	11	.	.	.
Nc1ccccc1SC1CC(=O)N(c2ccc3c(c2)OCO3)C1=O (stereo not drawn)	-5	-19	.	84*	.
